From ChEMBL document CHEMBL4665761, “Optimizing the Benefit/Risk of Acetyl-CoA Carboxylase Inhibitors through Liver Targeting” (J Med Chem, 2020) come the findings set out here.

The species entered for one data set is Rattus norvegicus. Put plainly: Fraction unbound in rat plasma by equilibrium dialysis method. On the technique in general: In equilibrium dialysis only unbound substance equilibrates across the membrane.
The nature of data set [1]: Fraction unbound in rat liver by equilibrium dialysis method.
Data set [2] in a line: AUC (0 to 24 hrs) in Wistar-Hannover rat plasma at 1 mg/kg, iv and measured up to 24 hrs by LC/MS-MS analysis. Type of data set: ADME, organism-based. Also noted: route intravenous, dose 1 mg/kg, time <=24. The gist of the method: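 Male Wistar-Hannover rats (240–350 g) with jugular vein cannulas were given 1 mg/kg IV at 2 mL/kg. Vehicle, depending on compound, was 10% DMSO/90% of 20% sulfobutylether-β-cyclodextrin in water or 10% DMSO/30% PEG400/60% water. AUC0–24 came from plasma concentration–time data by the linear trapezoidal rule, averaged for n = 2. Lower detection limit was 1 ng/mL.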

Data set [3] in a line: Clearance in Wistar-Hannover rat plasma at 1 mg/kg, iv and measured up to 24 hrs by LC/MS-MS analysis. Type of data set: ADME, organism-based. The gist of the method:
(§1)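 Male Wistar-Hannover rats (240–350 g) with jugular vein cannulas, dosed 1 mg/kg IV (2 mL/kg) or PO. IV vehicle was 10% DMSO/90% of 20% sulfobutylether-β-cyclodextrin in water, or 10% DMSO/30% PEG400/60% water. Plasma was analysed by LC-MS/MS. Parameters come from plasma concentration–time data, n = 2: Cmax observed directly, AUC0-24 by the linear trapezoidal rule, CL = IV dose/AUC, Vss = dose/(AUC × elimination rate constant).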

A further data set deals with Acetyl-CoA carboxylase 1 (Homo sapiens, UniProt Q13085). The experiment in a line: Inhibition of recombinant human ACC1 using acetyl coA as substrate incubated for 1 hr by transcreener fluorescence polarization assay. The gist of the method: (§2)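 Recombinant human enzyme, Transcreener assay run per an earlier protocol. IC50 is the geometric mean of at least three replicates, also given as pIC50 ± SD.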

The nature of data set [4]: Apparent permeability in MCDKII-LE cells at 2 uM incubated for 30 mins. The conditions noted are these: dog, MDCK. Type of data set: ADME, cell-based, Canis lupus familiaris, MDCKII-LE. The gist of the method: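 MDCK-LE (low-efflux) cell monolayers with a 30 min pre-incubation. Read-out is apparent passive permeability (Papp, 10^-6 cm/s).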
A short description of data set [5]: Apparent volume of distribution at steady state in Wistar-Hannover rat plasma at 1 mg/kg, iv and measured up to 24 hrs by LC/MS-MS analysis. Type of data set: ADME, organism-based. The conditions noted are these: read-out: Vdss(app). The gist of the method: as §1
Data set [6] in a line: Metabolic intrinsic clearance in human hepatocytes assessed per million cells incubated for 2 hrs. Type of data set: ADME, cell-based, Hepatocyte. The conditions noted are these: read-out: CLH. The gist of the method:
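Cryopreserved human hepatocytes incubated for 2 h. In vitro half-lives scaled to intrinsic clearance, expressed per 10^6 cells.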

The nature of data set [7]: Octanol-water partition coefficient, logD of compound at pH 7.4 at 0.5 to 2 mg incubated for 1 hr by HPLC based shake-flask method. Type of data set: physicochemical. The following applies: dose 0.5-2 mg. The gist of the method: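 Shake-flask octanol/water partition at pH 7.4.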
A short description of data set [8]: Half life in Wistar-Hannover rat plasma at 1 mg/kg, iv and measured up to 24 hrs by LC/MS-MS analysis. Type of data set: ADME, organism-based. In a few lines:
as §1

For the next data set, the target named is Acetyl-CoA carboxylase 2 (Homo sapiens, UniProt O00763). The experiment in a line: Inhibition of recombinant human ACC2 using acetyl coA as substrate incubated for 1 hr by transcreener fluorescence polarization assay. The gist of the method: as §2
Chain of Acetyl-CoA carboxylase 2 (O00763 whole entry): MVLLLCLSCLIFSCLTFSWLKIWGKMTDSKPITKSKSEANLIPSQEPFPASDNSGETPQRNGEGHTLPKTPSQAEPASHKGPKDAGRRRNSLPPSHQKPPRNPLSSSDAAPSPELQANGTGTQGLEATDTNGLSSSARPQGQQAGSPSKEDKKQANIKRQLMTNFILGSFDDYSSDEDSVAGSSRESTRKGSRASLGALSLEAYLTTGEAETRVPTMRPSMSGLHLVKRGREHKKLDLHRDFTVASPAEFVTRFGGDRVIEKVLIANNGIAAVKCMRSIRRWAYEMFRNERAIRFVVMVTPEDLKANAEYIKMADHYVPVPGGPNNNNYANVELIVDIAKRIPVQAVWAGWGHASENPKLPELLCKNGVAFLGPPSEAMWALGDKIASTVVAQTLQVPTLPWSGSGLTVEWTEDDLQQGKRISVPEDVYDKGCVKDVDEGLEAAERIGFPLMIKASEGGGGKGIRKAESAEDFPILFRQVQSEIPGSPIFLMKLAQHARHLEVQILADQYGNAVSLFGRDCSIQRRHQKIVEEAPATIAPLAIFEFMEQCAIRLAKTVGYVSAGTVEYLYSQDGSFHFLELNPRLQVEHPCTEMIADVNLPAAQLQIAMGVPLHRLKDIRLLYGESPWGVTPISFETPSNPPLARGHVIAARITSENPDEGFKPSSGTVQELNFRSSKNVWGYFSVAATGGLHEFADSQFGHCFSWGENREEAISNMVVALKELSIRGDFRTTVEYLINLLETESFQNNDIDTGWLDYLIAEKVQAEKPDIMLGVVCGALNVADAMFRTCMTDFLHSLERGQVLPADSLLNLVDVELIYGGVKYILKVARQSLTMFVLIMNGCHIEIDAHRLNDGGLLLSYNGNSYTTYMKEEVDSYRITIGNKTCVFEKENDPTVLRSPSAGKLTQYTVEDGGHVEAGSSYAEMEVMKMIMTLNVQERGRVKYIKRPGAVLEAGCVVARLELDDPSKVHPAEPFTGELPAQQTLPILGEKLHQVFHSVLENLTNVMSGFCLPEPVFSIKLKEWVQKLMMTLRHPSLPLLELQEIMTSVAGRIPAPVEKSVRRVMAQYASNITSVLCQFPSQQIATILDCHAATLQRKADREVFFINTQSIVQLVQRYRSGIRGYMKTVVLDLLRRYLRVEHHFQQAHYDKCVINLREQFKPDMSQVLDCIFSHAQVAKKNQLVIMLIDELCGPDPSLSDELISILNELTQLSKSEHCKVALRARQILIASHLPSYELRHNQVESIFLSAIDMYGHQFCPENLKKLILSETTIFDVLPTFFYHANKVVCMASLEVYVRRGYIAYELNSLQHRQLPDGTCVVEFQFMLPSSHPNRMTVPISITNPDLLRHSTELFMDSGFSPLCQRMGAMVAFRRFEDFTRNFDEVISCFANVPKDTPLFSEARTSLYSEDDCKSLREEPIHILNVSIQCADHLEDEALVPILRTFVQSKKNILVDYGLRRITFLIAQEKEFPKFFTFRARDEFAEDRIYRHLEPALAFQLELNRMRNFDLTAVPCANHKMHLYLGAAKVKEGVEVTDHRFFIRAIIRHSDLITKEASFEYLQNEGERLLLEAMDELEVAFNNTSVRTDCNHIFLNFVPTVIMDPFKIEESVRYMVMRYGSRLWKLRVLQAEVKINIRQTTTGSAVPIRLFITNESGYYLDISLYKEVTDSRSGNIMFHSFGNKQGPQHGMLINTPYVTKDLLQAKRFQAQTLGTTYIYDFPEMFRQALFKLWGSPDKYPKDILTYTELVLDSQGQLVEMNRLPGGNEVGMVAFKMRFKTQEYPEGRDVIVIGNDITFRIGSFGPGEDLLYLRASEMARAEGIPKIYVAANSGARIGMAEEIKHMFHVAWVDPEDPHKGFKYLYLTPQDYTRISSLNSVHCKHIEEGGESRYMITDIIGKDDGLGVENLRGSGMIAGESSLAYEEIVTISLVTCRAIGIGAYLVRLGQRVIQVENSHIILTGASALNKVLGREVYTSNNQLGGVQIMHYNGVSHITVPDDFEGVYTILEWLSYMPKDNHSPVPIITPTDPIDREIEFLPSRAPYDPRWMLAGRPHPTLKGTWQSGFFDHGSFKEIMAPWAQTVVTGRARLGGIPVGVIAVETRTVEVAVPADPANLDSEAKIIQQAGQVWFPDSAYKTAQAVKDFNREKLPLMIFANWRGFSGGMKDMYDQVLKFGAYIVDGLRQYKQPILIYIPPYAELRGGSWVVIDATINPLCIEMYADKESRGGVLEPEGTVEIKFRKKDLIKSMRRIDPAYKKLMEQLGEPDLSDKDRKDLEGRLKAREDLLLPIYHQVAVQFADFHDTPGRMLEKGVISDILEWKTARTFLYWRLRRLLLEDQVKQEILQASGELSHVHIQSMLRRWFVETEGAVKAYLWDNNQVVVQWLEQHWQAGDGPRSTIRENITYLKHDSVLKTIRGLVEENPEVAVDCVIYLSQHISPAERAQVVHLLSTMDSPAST
A general note: Polarisation of emitted light reports the rotation of a fluorescent probe.

Data set [9] can be described thus: Genotoxicity in Salmonella typhimurium TA1537 by Ames test. Type of data set: toxicity. The following applies: salmonella enterica subsp. enterica serovar typhimurium. In a few lines:
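Ames test in Salmonella strains TA98, TA100, TA1535 and TA1537, run with and without aroclor-induced rat liver S9 plus NADPH.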
On the technique in general: The Ames test detects mutagens through reverse mutation in bacteria.

For a further data set, the target named is OATP2B1 (Homo sapiens, UniProt O94956). The experiment in a line: Substrate activity at human OATP2B1 stably expressed in HEK293 cells assessed as ratio of total to passive cellular uptake at 1 uM incubated for 0.5 to 4 mins by LC/MS-MS analysis. Type of data set: cell-based. The following applies: HEK293 cells stably expressing human OATP2B1, time 0.5-4 min. In a few lines: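 HEK293 cells stably transfected with the transporter, plus wild-type cells, grown to confluence in DMEM with 10% heat-inactivated FBS and 5 µg/mL blasticidin. Washed with HBSS/20 mM HEPES, pH 7.4, then incubated with compound at 37 °C for 0.5–4.0 min. Cells washed ice-cold, lysed in MeOH for LC-MS/MS, uptake normalized to BCA protein. Ratio = transfected/wild-type uptake, averaged over time points.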
Chain of OATP2B1 (O94956 whole entry): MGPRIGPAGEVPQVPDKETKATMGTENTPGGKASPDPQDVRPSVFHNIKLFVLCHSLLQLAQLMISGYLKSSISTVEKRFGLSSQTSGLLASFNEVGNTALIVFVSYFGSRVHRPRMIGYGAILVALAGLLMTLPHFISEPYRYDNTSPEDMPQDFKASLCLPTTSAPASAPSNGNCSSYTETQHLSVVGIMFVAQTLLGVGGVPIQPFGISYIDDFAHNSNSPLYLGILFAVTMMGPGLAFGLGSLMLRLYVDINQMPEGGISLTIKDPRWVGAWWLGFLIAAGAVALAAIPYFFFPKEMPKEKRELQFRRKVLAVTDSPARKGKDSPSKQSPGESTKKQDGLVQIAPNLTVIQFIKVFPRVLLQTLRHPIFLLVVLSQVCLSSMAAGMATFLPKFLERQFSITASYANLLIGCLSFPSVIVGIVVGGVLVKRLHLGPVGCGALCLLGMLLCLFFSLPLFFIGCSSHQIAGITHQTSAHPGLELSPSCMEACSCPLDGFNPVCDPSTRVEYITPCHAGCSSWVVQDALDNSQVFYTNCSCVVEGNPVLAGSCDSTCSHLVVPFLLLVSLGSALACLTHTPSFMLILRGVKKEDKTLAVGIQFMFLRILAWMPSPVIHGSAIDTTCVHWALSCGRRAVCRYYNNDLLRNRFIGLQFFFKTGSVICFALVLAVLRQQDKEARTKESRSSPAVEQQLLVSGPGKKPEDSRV

The target of data set [10] is Solute carrier organic anion transporter family member 1B3 (Homo sapiens, UniProt Q9NPD5). The experiment in a line: Inhibition of human OATP1B3 expressed in HEK293 cells n presence of rosuvastatin. Type of data set: cell-based.
Another data set deals with Bile salt export pump (Homo sapiens, UniProt O95342). The experiment in a line: Inhibition of human BSEP expressed in baculovirus infected Hi5 insect cells in presence of taurocholic acid by LC-MS/MS analysis.
Chain of Bile salt export pump (O95342 whole entry): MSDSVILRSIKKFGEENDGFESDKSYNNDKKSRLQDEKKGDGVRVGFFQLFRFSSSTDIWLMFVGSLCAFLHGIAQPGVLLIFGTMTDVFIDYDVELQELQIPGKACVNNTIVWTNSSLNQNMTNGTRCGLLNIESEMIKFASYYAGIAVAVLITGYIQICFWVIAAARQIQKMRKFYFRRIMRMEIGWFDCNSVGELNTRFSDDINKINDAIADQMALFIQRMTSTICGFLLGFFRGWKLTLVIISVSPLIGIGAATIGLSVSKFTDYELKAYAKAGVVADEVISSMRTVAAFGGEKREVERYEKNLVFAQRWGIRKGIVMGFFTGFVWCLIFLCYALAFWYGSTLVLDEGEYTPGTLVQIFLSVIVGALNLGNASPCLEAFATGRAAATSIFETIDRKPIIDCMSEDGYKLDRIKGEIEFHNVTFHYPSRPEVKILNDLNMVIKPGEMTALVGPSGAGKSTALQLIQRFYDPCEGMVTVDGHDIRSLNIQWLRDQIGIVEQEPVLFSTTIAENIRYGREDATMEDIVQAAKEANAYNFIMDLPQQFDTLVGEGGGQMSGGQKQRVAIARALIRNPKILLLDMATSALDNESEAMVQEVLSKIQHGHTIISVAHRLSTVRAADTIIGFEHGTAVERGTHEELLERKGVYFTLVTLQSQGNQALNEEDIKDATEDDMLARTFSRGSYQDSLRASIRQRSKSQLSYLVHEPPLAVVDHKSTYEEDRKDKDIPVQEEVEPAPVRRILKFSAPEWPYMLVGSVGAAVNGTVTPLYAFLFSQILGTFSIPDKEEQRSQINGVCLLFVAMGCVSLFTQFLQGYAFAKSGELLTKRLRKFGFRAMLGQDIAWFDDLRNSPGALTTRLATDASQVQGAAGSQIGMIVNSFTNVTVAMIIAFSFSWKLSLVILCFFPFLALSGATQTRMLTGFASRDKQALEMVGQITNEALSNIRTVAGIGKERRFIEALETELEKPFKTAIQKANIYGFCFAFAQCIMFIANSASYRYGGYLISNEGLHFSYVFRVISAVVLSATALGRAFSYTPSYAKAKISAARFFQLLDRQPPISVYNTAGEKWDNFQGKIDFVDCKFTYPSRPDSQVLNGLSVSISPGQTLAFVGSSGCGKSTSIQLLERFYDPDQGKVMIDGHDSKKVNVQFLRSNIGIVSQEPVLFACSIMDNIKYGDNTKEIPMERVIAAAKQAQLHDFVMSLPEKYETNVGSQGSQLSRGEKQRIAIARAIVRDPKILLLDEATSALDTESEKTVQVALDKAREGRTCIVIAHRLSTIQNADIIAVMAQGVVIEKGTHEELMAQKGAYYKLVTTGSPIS
The target in a further data set is Cytochrome P450 2C8 (Homo sapiens, UniProt P10632). The experiment in a line: inhibition of CYP2C8 in human liver microsomes. Type of data set: ADME.
Chain of Cytochrome P450 2C8 (P10632 whole entry): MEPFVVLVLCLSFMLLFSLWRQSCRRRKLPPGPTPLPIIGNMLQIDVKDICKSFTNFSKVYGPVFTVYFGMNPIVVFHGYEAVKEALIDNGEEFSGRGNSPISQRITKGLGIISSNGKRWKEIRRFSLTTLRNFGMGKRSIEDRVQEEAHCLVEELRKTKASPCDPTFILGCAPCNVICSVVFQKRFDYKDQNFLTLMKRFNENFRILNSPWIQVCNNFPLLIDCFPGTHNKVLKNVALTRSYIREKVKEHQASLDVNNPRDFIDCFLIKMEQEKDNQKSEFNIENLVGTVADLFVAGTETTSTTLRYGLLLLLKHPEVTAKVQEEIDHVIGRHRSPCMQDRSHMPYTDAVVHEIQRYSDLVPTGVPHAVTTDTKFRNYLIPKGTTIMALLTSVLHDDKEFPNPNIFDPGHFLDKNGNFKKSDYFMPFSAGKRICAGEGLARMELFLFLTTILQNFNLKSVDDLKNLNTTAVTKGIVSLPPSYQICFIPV
For a further data set, the target named is T1, OATP1B3 (Homo sapiens, UniProt Q9NPD5).
T1 sequence (Q9NPD5 whole entry): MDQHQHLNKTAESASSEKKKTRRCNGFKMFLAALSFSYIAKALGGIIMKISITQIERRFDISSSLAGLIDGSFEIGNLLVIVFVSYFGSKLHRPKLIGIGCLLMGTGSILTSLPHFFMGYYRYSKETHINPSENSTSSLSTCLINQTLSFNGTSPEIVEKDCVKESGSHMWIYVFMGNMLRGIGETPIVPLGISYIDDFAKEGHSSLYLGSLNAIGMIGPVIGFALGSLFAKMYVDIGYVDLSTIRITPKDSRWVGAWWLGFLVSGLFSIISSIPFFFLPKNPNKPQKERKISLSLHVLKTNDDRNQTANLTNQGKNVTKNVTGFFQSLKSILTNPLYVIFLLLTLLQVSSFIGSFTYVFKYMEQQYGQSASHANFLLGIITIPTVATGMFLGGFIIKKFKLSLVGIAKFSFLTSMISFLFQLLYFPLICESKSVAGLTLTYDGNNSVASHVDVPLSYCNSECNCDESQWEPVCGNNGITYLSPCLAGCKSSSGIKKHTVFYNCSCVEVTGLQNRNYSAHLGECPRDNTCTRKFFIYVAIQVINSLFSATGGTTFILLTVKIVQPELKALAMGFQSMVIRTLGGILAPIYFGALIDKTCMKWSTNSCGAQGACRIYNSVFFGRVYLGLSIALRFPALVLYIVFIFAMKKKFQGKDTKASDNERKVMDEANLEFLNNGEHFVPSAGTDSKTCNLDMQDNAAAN
The experiment in a line: Substrate activity at human OATP1B3 stably expressed in HEK293 cells assessed as ratio of total to passive cellular uptake at 1 to 3 uM incubated for 0.5 to 4 mins by LC/MS-MS analysis. Type of data set: ADME, cell-based. The following applies: HEK293 cells stably expressing human OATP1B3, dose 1-3 µM, time 0.5-4 min. The gist of the method: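 Stably transfected HEK293 cells and wild-type parental cells, cultured to confluency in DMEM with 10% heat-inactivated FBS and 5 µg/mL blasticidin. Uptake at 1–3 µM in HBSS/20 mM HEPES pH 7.4, 37 °C, 0.5–4.0 min. Cells washed in ice-cold buffer, lysed in MeOH, quantified by LC-MS/MS and normalized to protein. Ratio is transfected/parental uptake; >2 denotes substrate.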

For orientation: fraction unbound means free concentration divided by total concentration. A higher fraction unbound goes with weak binding. The term AUC(0-t) denotes the area under the concentration-time curve up to a stated or last time point. One may read the clearance as the volume of plasma or blood freed of the substance per unit of time. Read a high clearance as a high capacity for elimination. One may read the IC50 as the concentration needed to halve the response being measured. In general, Papp refers to a coefficient for how fast a substance crosses the barrier. As a reminder, the logD is the decadic logarithm of the distribution of all forms, ionised or not, between an organic phase and buffer at a given pH. High values mean higher lipophilicity, low ones lower lipophilicity. In general, half-life refers to the time needed for the level to fall by half in the phase considered. A lower half-life goes with fast loss. For `COc1cc(C(=O)N2CCC3(CC2)CC(=O)c2nn(C(C)(C)C)cc2O3)cc(-c2ccc(C(=O)O)cc2)n1`, the values for the fraction unbound (in the data set filed under Rattus norvegicus; in data set [1]) were 0.17 and 0.07, respectively. In data set [2], this compound showed an AUC(0-t) of 299 ng·h/mL. This compound had a clearance in data set [3] of 54.5 mL/min/kg. The IC50 on Acetyl-CoA carboxylase 1 is 22 nM; on Acetyl-CoA carboxylase 2, 13 nM. In [4], the Papp at 0.5 h, 2 µM came out at 2 ×10⁻⁶ cm/s. Besides, in [5], the Vd worked out at 4.1 L/kg. In data set [6], the hepatocyte CLint is < 3 µL/min/1e6 cells. The same compound displayed a logD at 1 h in data set [7] of 0.5. In addition, the half-life in [8] is 3.5 h.

As to `COc1cc(C(=O)N2CCC3(CC2)CC(=O)c2c(cnn2C(C)C)C3)cc(-c2ccc(C(=O)O)cc2)n1` [CLESACOSTAT], the fraction unbound in the data set filed under Rattus norvegicus turned out to be 0.0392; in [1] it was 0.066. Also, the Activity entry in data set [9] is “Non-Toxic”. The exposure AUC(0-t) in data set [2] is 965 ng·h/mL. Moreover, the uptake ratio at 1 µM on OATP2B1 stood at 7. In data set [3], the clearance came to 16 mL/min/kg. For the same compound, the IC50 in data set [10] is 137000 nM; on Acetyl-CoA carboxylase 1, 33 nM; at Bile salt export pump, 94000 nM; at Cytochrome P450 2C8 it was > 50000 nM; at Acetyl-CoA carboxylase 2 it was 26 nM. In data set [4], the Papp at 0.5 h, 2 µM came out at 14 ×10⁻⁶ cm/s. For the same compound, the Vd in data set [5] worked out at 7.2 L/kg. Besides, the hepatocyte CLint in data set [6] was < 3 µL/min/1e6 cells. Besides, the uptake ratio at up to 3 µM on OATP1B3 was determined as 2.5. In data set [7], this compound came in with a logD at 1 h of 1.1. This compound had a half-life in [8] of 8.6 h.
